Laboratory results: ChEMBL document CHEMBL1122952, “Thromboxane synthetase inhibitors (TXSI). Design, synthesis, and evaluation of a novel series of omega-pyridylalkenoic acids” (J Med Chem, 1985)

Legend:
Format in all cases: functional
Rattus norvegicus [1] = assay: Ex vivo percent inhibition against serum TXB2 production after 2 hr at dose 10 mg/kg by oral administration in rat
Rattus norvegicus [2] = assay: Ex vivo percent inhibition against serum TXB2 production after 24 hr r at dose 1 mg/kg by oral administration in rat
In short: (§1)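 Male Sprague–Dawley rats, 7–8 weeks old, dosed orally. Controls got vehicle alone (2 mL/kg water with a little gum arabic). At 24 h, 1 mL blood was drawn from the abdominal aorta under pentobarbital anesthesia (50 mg/kg ip) and clotted 90 min at 25 °C. Serum TXB2 was measured by radioimmunoassay. % inhibition = [1 − (B/A)] × 100 versus untreated rats.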

Rattus norvegicus [3] = assay: Ex vivo percent inhibition against serum TXB2 production after 24 hr r at dose 10 mg/kg by oral administration in rat; in short: as §1

| SMILES | inhibition in vivo at 10 mg/kg (Rattus norvegicus [1]) [%] | inhibition in vivo at 1 mg/kg (Rattus norvegicus [2]) [%] | inhibition in vivo at 10 mg/kg (Rattus norvegicus [3]) [%] |
| --- | --- | --- | --- |
| O=C(O)CCCC/C=C(\c1ccccc1)c1ccc[n+]([O-])c1 | 85 |  |  |
| NC(=O)CCCC/C=C(\c1ccccc1)c1cccnc1 | 93 |  |  |
| O=C(O)CCCCC/C=C(\c1ccccc1)c1cccnc1 |  | 24 |  |
| COC(=O)CCCC/C=C(\c1ccccc1)c1cccnc1 | 92 |  |  |
| CC(C)(CCC/C=C(\c1ccccc1)c1cccnc1)C(=O)O |  | 14 |  |
| OCCCCC/C=C(\c1ccccc1)c1cccnc1 | 92 |  |  |
| O=C(O)CCCCCC/C=C(\c1ccccc1)c1cccnc1 |  | 17 |  |
| CC(C)CSC(CCC/C=C(\c1ccccc1)c1cccnc1)C(=O)O (stereo unspecified) |  | 8 |  |
| CCOC(=O)CCCC/C=C(\c1ccccc1)c1cccnc1 | 90 | 35 |  |
| CC(C)(CCC/C=C(/c1cccnc1)c1cccs1)C(=O)O |  | 17 |  |
| O=C(O)CCCCCCCC/C=C(\c1ccccc1)c1cccnc1 | 92 | 10 |  |
| CC(C)(O)C(CCC/C=C(\c1ccccc1)c1cccnc1)C(=O)O (stereo unspecified) |  | 37 |  |
| O=C(O)CCCC/C=C(\c1ccccc1)c1cccnc1 [(E)-ISBOGREL] |  | 53 | 90 |
